In ChEMBL document CHEMBL4257459, “Synergistic antifungal effect of cyclized chalcone derivatives and fluconazole against Candida albicans” (2017):
≈ marks a conversion by molar mass, not a printed value.

What was measured:
Candida albicans [1] = experiment: Antifungal activity against Candida albicans ATCC 90028 in presence of fluconazole by CLSI protocol based broth microdilution method; assay type: functional
Candida albicans [2] = experiment: Antifungal activity against fluconazole resistant Candida albicans 167-2 by CLSI protocol based broth microdilution method; assay type: functional
Summary of the method: (§1)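 Broth microdilution per CLSI M27-A3 against clinical C. albicans isolates. Strains sub-cultured at least twice on Tryptone Soya Agar, 37 °C, 48 h. Compounds dissolved in DMSO at 2000 μg mL–1 stock. Fluconazole positive control, plus culture, media and vehicle controls. Run in duplicate; MIC in μg mL–1.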

Candida albicans [3] = experiment: Inhibition of ABC efflux pumps in fluconazole susceptible Candida albicans 004B1 assessed as reduction in energy-dependent rhodamine 6G efflux in presence of 0.1 M glucose after 25 mins by fluorescence assay relative to control
Summary of the method: (§2)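 Cells grown in TSB at 37 °C for 8 h, washed, resuspended in glucose-free PBS at 1 × 10^8 cells. De-energized 45 min with 5 mM deoxyglucose plus 5 mM dinitrophenol. […] Washed, sampled 5–25 min, then 0.1 M glucose added. Absorbance 527 nm, R6G from standard curve.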

Candida albicans [4] = experiment: Inhibition of ABC efflux pumps in fluconazole susceptible Candida albicans 0079gr assessed as reduction in energy-dependent rhodamine 6G efflux in presence of 0.1 M glucose after 25 mins by fluorescence assay relative to control; summary of the method: as §2
Candida albicans [5] = experiment: Antifungal activity against fluconazole susceptible Candida albicans 0072gr in presence of fluconazole by CLSI protocol based broth microdilution method; assay type: functional
Candida albicans [6] = experiment: Antifungal activity against fluconazole susceptible Candida albicans 002B1 in presence of fluconazole by CLSI protocol based broth microdilution method; assay type: functional
Candida albicans [7] = experiment: Inhibition of ABC efflux pumps in fluconazole resistant Candida albicans 167-1 assessed as reduction in energy-dependent rhodamine 6G efflux in presence of 0.1 M glucose after 25 mins […] relative to control
Candida albicans [8] = experiment: Inhibition of ABC efflux pumps in fluconazole susceptible Candida albicans 0072gr assessed as reduction in energy-dependent rhodamine 6G efflux in presence of 0.1 M glucose after 25 mins […] relative to control
Candida albicans [9] = experiment: Inhibition of ABC efflux pumps in fluconazole susceptible Candida albicans 002B1 assessed as reduction in energy-dependent rhodamine 6G efflux in presence of 0.1 M glucose after 25 mins […] relative to control
Candida albicans [10] = experiment: Antifungal activity against fluconazole susceptible Candida albicans 004gr in presence of fluconazole by CLSI protocol based broth microdilution method; assay type: functional
Candida albicans [11] = experiment: Inhibition of ABC efflux pumps in fluconazole susceptible Candida albicans 004gr assessed as reduction in energy-dependent rhodamine 6G efflux in presence of 0.1 M glucose after 25 mins by fluorescence assay relative to control; summary of the method: as §2
Candida albicans [12] = experiment: Antifungal activity against fluconazole resistant Candida albicans A171 in presence of fluconazole by CLSI protocol based broth microdilution method; assay type: functional
Summary of the method: (§3)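 Checkerboard-style combination with fluconazole at a 1 : 1 ratio, over concentrations 2–4 fold below each agent's MIC alone, by CLSI broth microdilution. Fractional inhibitory concentration index calculated and interpreted as synergy (<0.5), additive (0.5–1), indifferent or antagonistic.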

Candida albicans [13] = experiment: Inhibition of ergosterol biosynthesis in fluconazole resistant Candida albicans A171 at 0.5 to 1 times MIC relative to control; assay type: functional
Summary of the method: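 Total sterols quantified by alcoholic KOH extraction in cells grown in 50 ml TSB with compounds at MIC and ½ MIC; untreated and 8 μg mL–1 fluconazole controls. Spectral scan; ergosterol content from A281.5 and A230 absorbances, dilution factor and pellet weight, correcting for 24(28) DHE.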

Candida albicans [14] = experiment: Inhibition of ergosterol biosynthesis in fluconazole susceptible Candida albicans ATCC 90028 at 0.5 to 1 times MIC relative to control; assay type: functional
Summary of the method: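 ATCC90028 grown in 50 ml TSB with MIC and ½ MIC of compound; untreated and 8 μg mL–1 fluconazole controls. Sterols extracted by alcoholic KOH method and spectrophotometrically scanned; ergosterol % calculated from A281.5 and A230 (E values 290 and 518) with dilution factor, per pellet weight.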

Candida albicans [15] = experiment: Inhibition of ABC efflux pumps in fluconazole susceptible Candida albicans 003gr assessed as reduction in energy-dependent rhodamine 6G efflux in presence of 0.1 M glucose after 25 mins […] relative to control
Candida albicans [16] = experiment: Antifungal activity against fluconazole resistant Candida albicans 167-1 in presence of fluconazole by CLSI protocol based broth microdilution method; assay type: functional; summary of the method: as §3
Candida albicans [17] = experiment: Antifungal activity against fluconazole susceptible Candida albicans 003gr in presence of fluconazole by CLSI protocol based broth microdilution method; assay type: functional
Candida albicans [18] = experiment: Inhibition of ABC efflux pumps in fluconazole resistant Candida albicans 167-2 assessed as reduction in energy-dependent rhodamine 6G efflux in presence of 0.1 M glucose after 25 mins […] relative to control
Candida albicans [19] = experiment: Antifungal activity against fluconazole susceptible Candida albicans 004gr by CLSI protocol based broth microdilution method; assay type: functional
Summary of the method: (§4)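 Clinical isolates and control strain subcultured at least twice on TSA, 37 °C, 48 h. MICs by CLSI M27-A3 broth microdilution; compounds dissolved in DMSO to 2000 μg mL–1 stock. Fluconazole positive control, culture, media and DMSO vehicle controls in each run. Duplicate experiments; MIC in μg mL–1.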

Candida albicans [20] = experiment: Antifungal activity against fluconazole susceptible Candida albicans 0079gr in presence of fluconazole by CLSI protocol based broth microdilution method; assay type: functional
Candida albicans [21] = experiment: Antifungal activity against Candida albicans ATCC 90028 by CLSI protocol based broth microdilution method; assay type: functional; summary of the method: as §4
Candida albicans [22] = experiment: Antifungal activity against fluconazole resistant Candida albicans 167-2 in presence of fluconazole by CLSI protocol based broth microdilution method; assay type: functional; summary of the method: as §3
Candida albicans [23] = experiment: Antifungal activity against fluconazole susceptible Candida albicans 0079gr by CLSI protocol based broth microdilution method; assay type: functional; summary of the method: as §4
Candida albicans [24] = experiment: Antifungal activity against fluconazole resistant Candida albicans 167-1 by CLSI protocol based broth microdilution method; assay type: functional; summary of the method: as §1
Candida albicans [25] = experiment: Antifungal activity against fluconazole susceptible Candida albicans 0072gr by CLSI protocol based broth microdilution method; assay type: functional; summary of the method: as §4
Candida albicans [26] = experiment: Antifungal activity against fluconazole susceptible Candida albicans 003gr by CLSI protocol based broth microdilution method; assay type: functional; summary of the method: as §4
Candida albicans [27] = experiment: Antifungal activity against fluconazole resistant Candida albicans A171 by CLSI protocol based broth microdilution method; assay type: functional; summary of the method: as §1
Candida albicans [28] = experiment: Inhibition of ABC efflux pumps in fluconazole resistant Candida albicans A171 assessed as reduction in energy-dependent rhodamine 6G efflux in presence of 0.1 M glucose after 25 mins by fluorescence assay relative to control; summary of the method: as §2
Candida albicans [29] = experiment: Antifungal activity against fluconazole susceptible Candida albicans 002B1 by CLSI protocol based broth microdilution method; assay type: functional; summary of the method: as §4
Candida albicans [30] = experiment: Antifungal activity against fluconazole susceptible Candida albicans 004B1 in presence of fluconazole by CLSI protocol based broth microdilution method; assay type: functional
Candida albicans [31] = experiment: Antifungal activity against fluconazole susceptible Candida albicans 004B1 by CLSI protocol based broth microdilution method; assay type: functional; summary of the method: as §4

SMILES	fractional inhibitory concentration index (FICI) (Candida albicans [1])	MIC (Candida albicans [2])	inhibition (Candida albicans [3])	inhibition (Candida albicans [4])	fractional inhibitory concentration index (FICI) (Candida albicans [5])	fractional inhibitory concentration index (FICI) (Candida albicans [6])	inhibition (Candida albicans [7])	inhibition (Candida albicans [8])	inhibition (Candida albicans [9])	fractional inhibitory concentration index (FICI) (Candida albicans [10])	inhibition (Candida albicans [11])	fractional inhibitory concentration index (FICI) (Candida albicans [12])	inhibition (INH) (Candida albicans [13])	inhibition (INH) (Candida albicans [14])	inhibition (Candida albicans [15])	fractional inhibitory concentration index (FICI) (Candida albicans [16])	fractional inhibitory concentration index (FICI) (Candida albicans [17])	inhibition (Candida albicans [18])	MIC (Candida albicans [19])	fractional inhibitory concentration index (FICI) (Candida albicans [20])	other results
O=C(/C=C/c1ccccc1)c1ccccc1 [CHALCONE]	0.75 - 4.38	31 to 62 µg/mL (≈ 149 to 298 µM)	< 20%	< 20%	0.75 - 4.38	0.75 - 4.38	< 20%	< 20%	< 20%	0.75 - 4.38	< 20%	0.562 - 0.62	49 - 94%	66 - 99%	< 20%	0.562 - 0.62	0.75 - 4.38	< 20%	31 to 62 µg/mL (≈ 149 to 298 µM)	0.75 - 4.38	MIC (Candida albicans [21]): 31 to 62 µg/mL (≈ 149 to 298 µM); fractional inhibitory concentration index (FICI) (Candida albicans [22]): 0.562 - 0.62; MIC (Candida albicans [23]): 31 to 62 µg/mL (≈ 149 to 298 µM); MIC (Candida albicans [24]): 31 to 62 µg/mL (≈ 149 to 298 µM); MIC (Candida albicans [25]): 31 to 62 µg/mL (≈ 149 to 298 µM); MIC (Candida albicans [26]): 31 to 62 µg/mL (≈ 149 to 298 µM); MIC (Candida albicans [27]): 31 to 62 µg/mL (≈ 149 to 298 µM); inhibition (Candida albicans [28]): < 20%; MIC (Candida albicans [29]): 31 to 62 µg/mL (≈ 149 to 298 µM); fractional inhibitory concentration index (FICI) (Candida albicans [30]): 0.75 - 4.38; MIC (Candida albicans [31]): 31 to 62 µg/mL (≈ 149 to 298 µM)
SC1=NC(c2ccccc2)=CC(c2ccccc2)N1 (configuration not stated)	0.37 - 1.13	8 to 16 µg/mL (≈ 30 to 60.1 µM)	< 20%	< 20%	0.37 - 1.13	0.37 - 1.13	< 20%	< 20%	< 20%	0.37 - 1.13	< 20%	0.254 - 0.27	49 - 94%	66 - 99%	< 20%	0.254 - 0.27	0.37 - 1.13	< 20%	0.5 to 4 µg/mL (≈ 1.88 to 15 µM)	0.37 - 1.13	MIC (Candida albicans [21]): 0.5 to 4 µg/mL (≈ 1.88 to 15 µM); fractional inhibitory concentration index (FICI) (Candida albicans [22]): 0.254 - 0.27; MIC (Candida albicans [23]): 0.5 to 4 µg/mL (≈ 1.88 to 15 µM); MIC (Candida albicans [24]): 8 to 16 µg/mL (≈ 30 to 60.1 µM); MIC (Candida albicans [25]): 0.5 to 4 µg/mL (≈ 1.88 to 15 µM); MIC (Candida albicans [26]): 0.5 to 4 µg/mL (≈ 1.88 to 15 µM); MIC (Candida albicans [27]): 8 to 16 µg/mL (≈ 30 to 60.1 µM); inhibition (Candida albicans [28]): < 20%; MIC (Candida albicans [29]): 0.5 to 4 µg/mL (≈ 1.88 to 15 µM); fractional inhibitory concentration index (FICI) (Candida albicans [30]): 0.37 - 1.13; MIC (Candida albicans [31]): 0.5 to 4 µg/mL (≈ 1.88 to 15 µM)
